Screening results: PubChem BioAssay, Broad Institute
E-sel inducer: E-selectin induction on HUVECs. HUVEC E-selectin immunofluorescence imaging; normalized: neutral wells 0, TNF-alpha wells 100. activation, % at 7.58 µM. 0.37% of 260,000 active. AID 686992;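 active = mean E-selectin-positive cell signal at least 10% of the positive control, reached in at least 60% of replicates, without over 20% cell loss; inconclusive = no rule given, readout overlaps actives, possibly toxicity-flagged; inactive = the rest, including those meeting only one limit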
Target sequence (P16581 whole entry, looked up): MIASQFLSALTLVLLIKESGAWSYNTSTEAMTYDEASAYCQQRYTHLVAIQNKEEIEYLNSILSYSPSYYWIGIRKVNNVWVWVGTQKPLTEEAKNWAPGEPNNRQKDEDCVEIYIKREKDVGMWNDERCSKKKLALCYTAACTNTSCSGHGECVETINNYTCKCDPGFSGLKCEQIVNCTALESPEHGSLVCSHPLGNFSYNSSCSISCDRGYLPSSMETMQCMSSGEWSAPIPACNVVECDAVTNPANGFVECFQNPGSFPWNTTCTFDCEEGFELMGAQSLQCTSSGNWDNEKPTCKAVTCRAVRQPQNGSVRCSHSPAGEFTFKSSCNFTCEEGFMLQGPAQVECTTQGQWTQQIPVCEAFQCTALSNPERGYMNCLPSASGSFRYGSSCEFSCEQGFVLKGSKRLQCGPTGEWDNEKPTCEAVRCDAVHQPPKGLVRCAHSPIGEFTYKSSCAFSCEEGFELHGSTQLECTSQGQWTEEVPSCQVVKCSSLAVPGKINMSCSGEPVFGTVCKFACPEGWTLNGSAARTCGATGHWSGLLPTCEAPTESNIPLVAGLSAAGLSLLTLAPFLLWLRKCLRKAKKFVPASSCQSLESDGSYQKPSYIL
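assay system = HUVEC, human umbilical vein endothelial cells | input = 3,000 HUVEC seeded per well | medium = EGM-2 growth medium on 0.1% gelatin-coated wells | dosing = one compound dose added by pin transfer | signal = immunofluorescence imaging | read-out basis = % PE-positive cells | control set = TNF-alpha, DMSO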
PglD DTNB: PglD (C. jejuni) enzyme inhibition; purified PglD enzyme, DTNB colorimetric CoA detection; inhibition, % at 12.5 µM; 0.098% of 360,000 active; AID 602405; in the data active = inhibition above about 16%, passing the limit was not always enough; inconclusive = no clear call, values can overlap the other calls
Statin myotox sup: suppression of simvastatin myotoxicity; C2C12 myotubes + simvastatin, ATP luminescence, 48 h; scaled: DMSO 0, geranylgeraniol control 100; rescue of ATP level, % at 7.49 µM; 0.78% of 330,000 active;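 active = mean ATP rescue above about 67%, or every replicate alone reaching that limit, limit read from the data, passing the limit was not always enough; inconclusive = no clear call, values can overlap the other calls; inactive = mean under the limit and some replicate under it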;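 also: myotubes were challenged with 10 µM simvastatin during compound exposure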
Xi reactivation: activators of X-chromosome reactivation in mouse fibroblasts; XiGFP mouse fibroblasts, % GFP-positive cells imaging, 3 d; cells co-treated with 5-aza-dC sensitizer; scaled so ellipticine positive control = 100%; activation, % at 7.58 µM; 0.055% of 360,000 active; AID 743238;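 active = mean normalized replicate activation at least 10% and every replicate at or above 10%; inconclusive = only one of the two criteria met; inactive = mean below 10% and not all replicates reach 10%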;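 also: 0% = median of on-plate neutral control wells and 100% = ellipticine 6 µM median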
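Material: SV40-immortalized XiGFP fibroblast cells, line 68-5-11 | Buffer or medium: DMEM containing 5-aza-dC | Dosing: One concentration, pinned | Times: 3 d treatment, 15 min room-temperature fixation | Controls: Ellipticine 6 µM positive control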
FGF22 binding: FGF22 (human) thermal shift binding; Q9HCT0; recombinant FGF22 thermal shift, SYPRO orange fluorescence; percent of sucrose octasulfate shift, DMSO zero; activity (Tm shift, normalised), % at 9.99 µM; 1.5% of 340,000 active;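 active = mean Tm shift, scaled 0 neutral to 100 positive control, at about 1.3% or above, every replicate too, limit read from the data; inconclusive = no clear call, values can overlap the other calls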
DENV2 CPE: inhibitors of DENV2 cytopathic effect; 1.7% of 350,000 active; AID 651640; CPE inhibition, % at 9.99 µM; DENV2-infected cells, cytopathic effect rescue, plate reader; in the data active = CPE inhibition above about 20%, passing the limit was not always enough; inconclusive = no clear call, values can overlap the other calls; tested in BHK-21 cells;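 also: 0% = median of neutral control wells and 100% = median of positive control wells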
Starred values were filed as active, the others as inactive; ? = inconclusive; . = not tested or not shown; ! = repeats disagree. Hits are enriched below; roughly 3.3% of the tested compounds scored in any of these assays.

SMILES	E-sel inducer	PglD DTNB	Statin myotox sup	Xi reactivation	FGF22 binding	DENV2 CPE
CCOc1cc(N2CCOCC2)c(OCC)cc1NC(=O)c1ccc(OC(C)C)cc1	8	.	.	0	43*	2
NS(=O)(=O)OCC(Cc1ccccc1)N1C(=O)c2ccccc2C1=O (configuration not stated)	0	-3	111*	0	0	-13
C=CCN1C(=O)c2ccccc2Sc2ccc(C(=O)NC(C)C)cc21	0	0	4	0	0	0
Cc1ccccc1S(=O)(=O)NCC[C@@H]1CC[C@@H](NC(=O)C2CCCCC2)[C@@H](CO)O1	0	1	2	0	0	27*
CCOc1ccc(NC(=O)CC2C(=O)N(C)C(=S)N2Cc2ccc3c(c2)OCO3)cc1 (configuration not stated)	.	2	10	.	.	.
C[C@H]1CN([C@@H](C)CO)C(=O)c2cccc(NS(=O)(=O)c3cn(C)cn3)c2O[C@H]1CN(C)Cc1ccc(-c2ccccc2)cc1	0	1	-6	0	0	7
Cc1ccc(C(=O)Nc2nc3c(s2)CCCC3)o1	.	-5	-23	.	.	.
O=C(CCC(=O)N/N=C/c1ccco1)N/N=C/c1ccco1	0	1	.	0	0	?
COCCNC(=O)C1(S(=O)(=O)c2ccccc2)CC=CC1	0	-1	-5	0	0	-3
COc1cccc(-n2nnnc2SCC(=O)NCCc2ccc(OC)c(OC)c2)c1	.	.	.	0	0	2
O=C(C[C@@H]1CC[C@@H]2[C@H](COC[C@@H](O)CN2C(=O)c2cccnc2)O1)NCc1ccc(Cl)cc1	0	6	-2	0	0	0
O=S(=O)(c1ccccc1)N1CC[C@@H]2[C@H]1c1cc(C#CC3CCCCC3)ccc1N[C@@H]2CO	2	.	.	1	.	28*
CCCNC(=O)C[C@H]1CC[C@@H]2[C@H](COC[C@H](O)CN2C(=O)CC)O1	0	1	-8	0	0	83*
Cc1cccc(NC(=O)c2cccc(C(=O)Nc3cccc(C)c3)c2)c1	0	-1	-32	0	2.0*	-2
CCC(CC)c1nnc(NC(=O)C2CCCO2)s1 (configuration not stated)	.	.	.	0	43*	0
COc1ccc(N(CC(=O)Nc2c(C)cccc2C)S(=O)(=O)c2ccccc2[N+](=O)[O-])c(OC)c1	.	-3	0	0	43*	-2
C(=N\c1nccs1)/c1cccnc1	.	0	112*	.	.	.
CCOC(=O)N1CCC(NC(=O)c2cc(S(=O)(=O)N3CCc4ccccc43)cn2C)CC1	.	-4	8	.	.	.
O=C(C[C@H]1CC[C@@H]2[C@H](COC[C@H](O)CN2C(=O)c2ccncc2)O1)NCc1cc(F)cc(F)c1	0	1	-5	0	0	9
O=C(O)CN1CCNCCN(CC(=O)O)CCNCC1	0	.	.	0	43*	20
CCN1[C@H](C(=O)Nc2ccccc2)[C@@H](CO)[C@@H]2Cn3c(ccc(-c4ccc(F)cc4)c3=O)[C@@H]21	0	.	.	0	.	11
COc1ccc(NC(=O)N2CCN(c3ccc([N+](=O)[O-])cc3)CC2)cc1	5	.	18	0	43*	2
COc1ccc(C2=CC(=O)C[C@H](c3ccc(OC)cc3)C2)cc1	0	3	-2	0	0	7
C[C@H](CO)N1C[C@H](C)[C@H](CN(C)S(=O)(=O)c2ccccc2)Oc2c(NC(=O)Nc3cccc4ccccc34)cccc2C1=O	1	.	.	0	0	-6
